PPC-1+TRAIL kill = compounds killing PPC-1 cancer cells with TRAIL present, primary screen, TRAIL potentiator project, ATPLite luminescence, uHTS. PPC-1 cells + TRAIL, ATPLite viability luminescence. 0.41% of 220,000 active. cell killing (% activity), % at 4 µM or 5 µM;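 active means cell killing above 50% in the first pass at 4 µM, then a duplicate retest at 5 µM averaging 50% or more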;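 further: plate controls were cells with TRAIL plus DMSO for no effect and medium-only wells lacking cells for full effect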
Wee1 stabilizer = Wee1 degradation inhibitors, primary screen, cell-based, HeLa, Wee1K328M-luciferase, luminescence | AID 1321, 2008 | reporter increase, % at 5 µM | 1.2% of 220,000 active | Wee1-like protein kinase (Homo sapiens), P30291 | HeLa Luc-Wee1K328M stability; 100% = proteasome inhibitor MG132 effect;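 active means activation above the mean of all tested compounds plus 3 SD, set per screening run, cut at about 8.8% in these data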;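 further: cells exposed to compound for 20 h before luminescence read; 0% = DMSO alone and 100% = MG132 at 30 µM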
Target sequence (P30291 whole entry K328M): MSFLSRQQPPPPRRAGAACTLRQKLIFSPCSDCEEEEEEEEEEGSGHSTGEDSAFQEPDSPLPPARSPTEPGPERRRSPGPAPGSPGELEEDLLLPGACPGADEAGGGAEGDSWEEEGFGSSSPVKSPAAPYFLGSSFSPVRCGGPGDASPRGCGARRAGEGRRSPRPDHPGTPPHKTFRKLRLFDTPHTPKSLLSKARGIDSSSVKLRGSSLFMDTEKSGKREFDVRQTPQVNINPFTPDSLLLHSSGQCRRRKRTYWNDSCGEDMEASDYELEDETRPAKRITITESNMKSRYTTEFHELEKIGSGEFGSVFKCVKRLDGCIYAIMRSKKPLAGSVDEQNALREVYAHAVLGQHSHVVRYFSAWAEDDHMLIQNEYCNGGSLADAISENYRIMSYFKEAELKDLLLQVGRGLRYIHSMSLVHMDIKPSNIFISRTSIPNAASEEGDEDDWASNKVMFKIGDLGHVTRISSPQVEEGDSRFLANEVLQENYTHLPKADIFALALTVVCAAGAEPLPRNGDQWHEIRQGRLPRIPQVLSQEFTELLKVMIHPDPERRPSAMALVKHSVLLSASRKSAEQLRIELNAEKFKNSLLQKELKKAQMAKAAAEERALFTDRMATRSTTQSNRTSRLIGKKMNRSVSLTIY
PKD1 inh = inhibitors of human PKD1 kinase, biochemical, fluorescence polarization; PKD1 kinase fluorescence polarization assay; Serine/threonine-protein kinase D1 (Homo sapiens), Q15139; inhibition, % (concentration not given with the values); 0.056% of 200,000 active; AID 797, 2007; in the data active means inhibition above about 50%
FLuc inhib CS = firefly luciferase enzyme inhibitors, primary screen, artefact control for luciferase-based inhibitor screens, biochemical, luminescence, ATPLite. 10 min. Luciferin 4-monooxygenase (Photinus pyralis), P08659. inhibition, % at 10 µM. 1.5% of 200,000 active. AID 1006, 2008;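 active means inhibition above about 50% when tested at 10 µM, limit read from the data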
C8 TRAIL sens = viability loss with TRAIL in NB7+C8 cells, primary screen, TRAIL sensitizer project, cell-based, ATPlite luminescence. inhibition (viability loss, TRAIL sensitization), % at 10 µM. 1% of 360,000 active. AID 624354, 2012;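 active means compounds causing at least 50% loss of cell viability in the single-dose screen, relative to plate controls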
FLuc stim CS = FLuc activators, initial screening, artefact control for FLuc-dependent activation tests, biochemical, ATPlite luminescence; AID 1027, 2008; ATPlite luciferase biochemical, 10 min; 0 = ATP-free wells, 1 = DMSO control; 200,000 tested, under 10 active; Luciferin 4-monooxygenase (Photinus pyralis), P08659; activation factor at 10 µM;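 active means luciferase activation factor, scaled between plate controls, of at least 2 with compound at 10 µM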
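System: cell-free luciferase reagent; medium: PBS as buffer for the ATP substrate; doses: test compounds dosed from 2 mM stocks in 100% DMSO; incubation: 10 min, room temperature; measured by: luminescence from luciferase reaction; read-out: luciferase activation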
PPC1 cytotox = cytotoxicity in PPC-1 cells, confirmation, cytotoxicity control for TRAIL apoptosis potentiator project, cell-based, ATP content luminescence. shares compounds with PPC-1+TRAIL kill. PPC-1 viability, ATPlite luminescence, overnight. cytotoxicity, % at 5 µM. 50% of 1,200 active;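 active means reconfirmed compounds whose average cytotoxicity reaches 50% or more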;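 further: 0% = DMSO-treated cells and 100% = wells holding medium but no cells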
An asterisk follows results filed as active. Sampled rows, rich in hits. Any-hit rate of the full collection: about 2.2%.

Results for CSc1ccc(S(=O)(=O)NC2CCCCCC2)cc1 ?
PPC-1+TRAIL kill: 0; Wee1 stabilizer: 1; PKD1 inh: 8; FLuc inhib CS: -4; C8 TRAIL sens: -9; FLuc stim CS: 1; PPC1 cytotox: 1

Results for CCC(C)CCN1C(Nc2ccccc2)=NC[C@@H]1C (stereo not given in full) ?
C8 TRAIL sens: 6

Results for CCOC(=O)C1CCN(S(=O)(=O)c2ccc(C(C)=O)cc2)CC1 ?
PPC-1+TRAIL kill: 28; Wee1 stabilizer: 6; PKD1 inh: 8; FLuc inhib CS: -2; C8 TRAIL sens: -13; FLuc stim CS: 1

What do the screens show for `O=C1C(c2ccnc3ccccc23)=C(O)c2ccccc21`?
PPC-1+TRAIL kill: 84*; Wee1 stabilizer: 3; PKD1 inh: 11; FLuc inhib CS: 90*; C8 TRAIL sens: 89*; FLuc stim CS: 0.1; PPC1 cytotox: 86*

How did O=C(Nc1ccc2c(c1)nc1n2CCSC1)c1ccccc1 do in these assays?
PPC-1+TRAIL kill: 57*; Wee1 stabilizer: 0; PKD1 inh: -6; FLuc inhib CS: 80*; C8 TRAIL sens: 62*; FLuc stim CS: 0.2; PPC1 cytotox: 49

How did COc1ccc([C@H]2CC(=O)C=C(c3ccc(Cl)c(C(F)(F)F)c3)C2)cc1OC do in these assays?
C8 TRAIL sens: -3

Results for O=C1c2ccccc2C(=O)C1c1ccnc2ccccc12 ?
PPC-1+TRAIL kill: 86*; Wee1 stabilizer: 11*; PKD1 inh: -5; FLuc inhib CS: 91*; C8 TRAIL sens: 90*; FLuc stim CS: 0.1; PPC1 cytotox: 87*

Results for CCOc1ccccc1OCC(=O)Nc1nc2ccccc2[nH]1 ?
PPC-1+TRAIL kill: 10; Wee1 stabilizer: 8; PKD1 inh: -7; FLuc inhib CS: 19; C8 TRAIL sens: 4; FLuc stim CS: 0.8

What do the screens show for `O=C(CCC(=O)N1CCc2ccccc21)N1CCc2ccccc21`?
Wee1 stabilizer: -2; PKD1 inh: 2

How did O=[N+]([O-])c1ccc(/C=C/c2ccc3ccccc3n2)cc1 do in these assays?
PPC-1+TRAIL kill: 64*; Wee1 stabilizer: -2; PKD1 inh: 1; FLuc inhib CS: 76*; C8 TRAIL sens: 74*; FLuc stim CS: 0.2; PPC1 cytotox: 61*

What do the screens show for `Cc1ccc(NCc2ccccc2O)c(C)c1`?
PPC-1+TRAIL kill: 10; Wee1 stabilizer: 0; PKD1 inh: -6; FLuc inhib CS: -5; C8 TRAIL sens: 2; FLuc stim CS: 1; PPC1 cytotox: 10

What do the screens show for `COc1ccccc1NC(=O)c1cccc(N2C(=O)C3C4C=CC(C4)C3C2=O)c1` (stereo not given)?
C8 TRAIL sens: 9

What do the screens show for `CCCCCCn1c(=O)n2n(c1=O)C[C@]1(OC(=O)NC3CC3)CN(S(=O)(=O)c3ccc(C)cc3)C[C@]1(O)C2`?
C8 TRAIL sens: 11

Results for CCC(=O)N1CCc2cc(S(=O)(=O)N3CCc4ccccc43)ccc21 ?
PPC-1+TRAIL kill: -3; Wee1 stabilizer: 4; PKD1 inh: -4; FLuc inhib CS: -2; C8 TRAIL sens: 12; FLuc stim CS: 1; PPC1 cytotox: -3

Results for Cc1ccc(OCC(=O)NNC(=O)C2CC(=O)N(c3ccc4c(c3)OCCO4)C2)cc1 (stereo not given) ?
C8 TRAIL sens: -32

How did Cc1cccc(NS(=O)(=O)c2ccc(Br)s2)n1 do in these assays?
PPC-1+TRAIL kill: 15; Wee1 stabilizer: -2; PKD1 inh: -3; FLuc inhib CS: -4; C8 TRAIL sens: 3; FLuc stim CS: 1; PPC1 cytotox: 6

How did O=C(c1ccco1)N1CCN(C(=O)C2Cc3ccccc3CN2S(=O)(=O)c2ccc(F)cc2)CC1 (stereo not given) do in these assays?
PPC-1+TRAIL kill: 25; Wee1 stabilizer: 0; PKD1 inh: 2; FLuc inhib CS: -5; C8 TRAIL sens: -11; FLuc stim CS: 1.1

Results for CCCn1nnnc1NCc1ccccc1OCc1cccs1 ?
PPC-1+TRAIL kill: 6; Wee1 stabilizer: 0; PKD1 inh: 2; FLuc inhib CS: -6; C8 TRAIL sens: -5; FLuc stim CS: 1.1; PPC1 cytotox: 13

How did O=C(CSc1nnc(-c2ccccc2)o1)Nc1ccccc1F do in these assays?
PPC-1+TRAIL kill: 45; Wee1 stabilizer: -3; PKD1 inh: -7; FLuc inhib CS: -1; C8 TRAIL sens: 59*; FLuc stim CS: 1; PPC1 cytotox: 51*

How did O=C(Nc1cccc(NC(=O)C2CCCO2)c1)c1ccco1 (stereo not given) do in these assays?
PPC-1+TRAIL kill: 12; Wee1 stabilizer: 3; PKD1 inh: 14; FLuc inhib CS: 6; C8 TRAIL sens: -9; FLuc stim CS: 0.9

How did COc1ccc(C2=Nc3cccc4cccc(c34)N2)cc1 do in these assays?
PPC-1+TRAIL kill: 10; Wee1 stabilizer: 0; PKD1 inh: 8; FLuc inhib CS: 11; C8 TRAIL sens: -17; FLuc stim CS: 0.9

What do the screens show for `O=C(O)C(Cc1ccccc1)N1C(=O)C2C3CCC(C3)C2C1=O` (stereo not given)?
C8 TRAIL sens: -5

What do the screens show for `COc1ccc(N2CCN(Cc3oc(CO)cc(=O)c3O)CC2)cc1`?
PPC-1+TRAIL kill: 5; Wee1 stabilizer: -3; PKD1 inh: -7; FLuc inhib CS: -7; C8 TRAIL sens: -8; FLuc stim CS: 1.1; PPC1 cytotox: 10

How did Cc1ccc2nc(NC(=O)c3ccco3)sc2c1 do in these assays?
PPC-1+TRAIL kill: 70*; Wee1 stabilizer: -2; PKD1 inh: 1; FLuc inhib CS: 90*; C8 TRAIL sens: 78*; FLuc stim CS: 0.1; PPC1 cytotox: 64*

What do the screens show for `CC1Cc2ccccc2N1S(=O)(=O)c1cnc(Cl)c(Cl)c1` (stereo not given)?
PPC-1+TRAIL kill: 50; Wee1 stabilizer: 0; C8 TRAIL sens: -4; PPC1 cytotox: 45

What do the screens show for `O=C(c1nc2nc(-c3ccccc3)cc(C(F)(F)F)n2n1)N1CCCCC1`?
PPC-1+TRAIL kill: -2; Wee1 stabilizer: -1; PKD1 inh: -4; FLuc inhib CS: 2; C8 TRAIL sens: 0; FLuc stim CS: 1; PPC1 cytotox: -10

Results for CC(C(=O)NCC1CCCCC1)N1CCN(S(=O)(=O)c2cccs2)CC1 (stereo not given) ?
C8 TRAIL sens: -17

What do the screens show for `Cc1ccc(C(=O)N/N=C/c2ccc([N+](=O)[O-])s2)cc1`?
PPC-1+TRAIL kill: 38; Wee1 stabilizer: 3; PKD1 inh: -3; FLuc inhib CS: -5; C8 TRAIL sens: 23; FLuc stim CS: 1; PPC1 cytotox: 36

Assay outcomes: PubChem BioAssay, several laboratories
